Laboratory results as given in ChEMBL document CHEMBL1121728, “Synthesis and antitumor activity of an acyclonucleoside derivative of 5-fluorouracil” (1981).
pIC50: −log10 of the molar value.

Columns and labels:
P388 [1] = test: Compound was evaluated for the median survival time of mice infected with P388 leukemia at a dose of 40 […] in q.d. 1-4 schedule; type: functional, Mus musculus
In short: (§1)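 Male B6D2F1J mice, five per group, received 10^6 P388 leukemia cells ip on day 0. Treatment was ip in water on q.d. 1-4, b.i.d. × 4 or q.d. 1-9 schedules. Survival was recorded, and increase in life span (ILS) was calculated relative to untreated controls. Toxicity was judged by weight loss.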

L1210 [2] = test: Inhibition against L1210 mouse leukemia cells; type: functional; conditions: read-out: ID50 (the source's name)
In short: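 Growth inhibition of L1210 mouse leukemia cells in culture, reported as ID50 (molar concentration).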

P388 [3] = test: Percent increase in life span against mice infected with P388 leukemia at a dose of 20 […] in q.d. 1-9 schedule; type: functional, Mus musculus; in short: as §1
P388 [4] = test: Compound was evaluated for the median survival time of mice infected with P388 leukemia at a dose of 20 […] in b.i.d. x 4 schedule; type: functional, Mus musculus; in short: as §1
P388 [5] = test: Compound was evaluated for the 7-day percent change in weight of mice infected with P388 leukemia at a dose of 40 […] in q.d. 1-9 schedule; type: functional, Mus musculus
In short: (§2)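 Groups of five male B6D2F1J mice were inoculated ip with 10^6 P388 cells on day 0. Drugs were given ip in water on q.d. 1-4, b.i.d. × 4 or q.d. 1-9 schedules. Animals were weighed on days 1 and 7, and weight change was expressed as a percentage.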

P388 [6] = test: Compound was evaluated for the 7-day percent change in weight of mice infected with P388 leukemia at a dose of 40 […] in q.d. 1-4 schedule; type: functional, Mus musculus; in short: as §2
P388 [7] = test: Compound was evaluated for the 7-day percent change in weight of mice infected with P388 leukemia at a dose of 20 […] in b.i.d. x 4 schedule; type: functional, Mus musculus; in short: as §2
P388 [8] = test: Compound was evaluated for the median survival time of mice infected with P388 leukemia at a dose of 20 […] in q.d. 1-9 schedule; type: functional, Mus musculus; in short: as §1
P388 [9] = test: Compound was evaluated for the median survival time of mice infected with P388 leukemia at a dose of 40 […] in q.d. 1-9 schedule; type: functional, Mus musculus; in short: as §1
P388 [10] = test: Compound was evaluated for the 7-day percent change in weight of mice infected with P388 leukemia at a dose of 20 […] in q.d. 1-4 schedule; type: functional, Mus musculus; in short: as §2
P388 [11] = test: Compound was evaluated for the 7-day percent change in weight of mice infected with P388 leukemia at a dose of 40 […] in b.i.d. x 4 schedule; type: functional, Mus musculus; in short: as §2
P388 [12] = test: Compound was evaluated for the median survival time of mice infected with P388 leukemia at a dose of 20 […] in q.d. 1-4 schedule; type: functional, Mus musculus; in short: as §1
P388 [13] = test: Compound was evaluated for the median survival time of mice infected with P388 leukemia at a dose of 40 […] in b.i.d. x 4 schedule; type: functional, Mus musculus
L1210 [14] = test: Inhibition against L1210 mouse leukemia cells; No effect; type: functional; conditions: read-out: ID50 (the source's name)
L1210 [15] = test: Inhibition against L1210 mouse leukemia cells; Inactive; type: functional; conditions: read-out: ID50 (the source's name)
P388 [16] = test: Compound was evaluated for the 7-day percent change in weight of mice infected with P388 leukemia at a dose of 100 […] in q.d. 1-4 schedule; type: functional, Mus musculus
In short: (§3)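 Male B6D2F₁J mice in groups of five received 10⁶ P388 cells ip on day 0. Compound was then given ip in water on the stated schedule. Body weights were taken on days 1 and 7, and the change is expressed as a percentage. Survival was also recorded as percent increase in life span.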

P388 [17] = test: Compound was evaluated for the median survival time of mice infected with P388 leukemia at a dose of 400 […] in b.i.d. x 4 schedule; type: functional, Mus musculus; in short: as §1
P388 [18] = test: Compound was evaluated for the 7-day percent change in weight of mice infected with P388 leukemia at a dose of 100 […] in b.i.d. x 4 schedule; type: functional, Mus musculus; in short: as §3
P388 [19] = test: Compound was evaluated for the 7-day percent change in weight of mice infected with P388 leukemia at a dose of 240 […] in q.d. 1-9 schedule; type: functional, Mus musculus; in short: as §3
P388 [20] = test: Compound was evaluated for the median survival time of mice infected with P388 leukemia at a dose of 100 […] in q.d. 1-4 schedule; type: functional, Mus musculus; in short: as §1
P388 [21] = test: Compound was evaluated for the 7-day percent change in weight of mice infected with P388 leukemia at a dose of 120 […] in q.d. 1-9 schedule; type: functional, Mus musculus; in short: as §3
P388 [22] = test: Compound was evaluated for the median survival time of mice infected with P388 leukemia at a dose of 50 […] in q.d. 1-4 schedule; type: functional, Mus musculus; in short: as §1
P388 [23] = test: Compound was evaluated for the median survival time of mice infected with P388 leukemia at a dose of 60 […] in q.d. 1-9 schedule; type: functional, Mus musculus; in short: as §1
P388 [24] = test: Compound was evaluated for the median survival time of mice infected with P388 leukemia at a dose of 200 […] in b.i.d. x 4 schedule; type: functional, Mus musculus; in short: as §1
P388 [25] = test: Compound was evaluated for the 7-day percent change in weight of mice infected with P388 leukemia at a dose of 50 […] in b.i.d. x 4 schedule; type: functional, Mus musculus; in short: as §3
P388 [26] = test: Compound was evaluated for the median survival time of mice infected with P388 leukemia at a dose of 200 […] in q.d. 1-4 schedule; type: functional, Mus musculus; in short: as §1
P388 [27] = test: Compound was evaluated for the median survival time of mice infected with P388 leukemia at a dose of 100 […] in b.i.d. x 4 schedule; type: functional, Mus musculus; in short: as §1
P388 [28] = test: Compound was evaluated for the 7-day percent change in weight of mice infected with P388 leukemia at a dose of 200 […] in q.d. 1-4 schedule; type: functional, Mus musculus; in short: as §3
P388 [29] = test: Percent increase in survival of P388 leukemic mice at a compound dose 400 mg/kg (b.i.d. x 4) or 240 mg/kg (q.d. 1-9) was given intraperitoneally in water; type: functional, Mus musculus; in short: as §1
P388 [30] = test: Compound was evaluated for the median survival time of mice infected with P388 leukemia at a dose of 120 […] in q.d. 1-9 schedule; type: functional, Mus musculus; in short: as §1
P388 [31] = test: Compound was evaluated for the 7-day percent change in weight of mice infected with P388 leukemia at a dose of 200 […] in b.i.d. x 4 schedule; type: functional, Mus musculus; in short: as §3
P388 [32] = test: Compound was evaluated for the 7-day percent change in weight of mice infected with P388 leukemia at a dose of 400 […] in b.i.d. x 4 schedule; type: functional, Mus musculus; in short: as §3
P388 [33] = test: Compound was evaluated for the median survival time of mice infected with P388 leukemia at a dose of 240 […] in q.d. 1-9 schedule; type: functional, Mus musculus; in short: as §1
P388 [34] = test: Compound was evaluated for the 7-day percent change in weight of mice infected with P388 leukemia at a dose of 50 […] in q.d. 1-4 schedule; type: functional, Mus musculus; in short: as §3
P388 [35] = test: Compound was evaluated for the median survival time of mice infected with P388 leukemia at a dose of 50 […] in b.i.d. x 4 schedule; type: functional, Mus musculus; in short: as §1
P388 [36] = test: 7-day weight change in mice infected with P388 leukemia at a dose of 60 […] in q.d. 1-9 schedule

Structure (SMILES): O=c1[nH]cc(F)c(=O)[nH]1 [FLUOROURACIL]
- Median survival (P388 [1]): 10 days
- pIC50 (L1210 [2]): 6.00
- Weight change (P388 [3]): -2%
- Median survival (P388 [4]): 19 days
- Weight change (P388 [5]): -23%
- Weight change (P388 [6]): -29%
- Weight change (P388 [7]): 9%
- Median survival (P388 [8]): 21 days
- Median survival (P388 [9]): 12 days
- Weight change (P388 [10]): -5%
- Weight change (P388 [11]): -12%
- Median survival (P388 [12]): 23 days
- Median survival (P388 [13]): 12 days

Structure (SMILES): O=c1[nH]c(=O)n(COCCO)cc1Br
- pIC50 (L1210 [14]): 3.00

Structure (SMILES): Nc1nc(=O)n(COCCO)cc1F
- pIC50 (L1210 [15]): 4.00

Structure (SMILES): O=c1[nH]c(=O)n(COCCO)cc1I
- pIC50 (L1210 [14]): 3.00

Structure (SMILES): O=c1[nH]c(=O)n(COCCO)cc1F
- Weight change (P388 [16]): 6%
- Median survival (P388 [17]): 21 days
- Weight change (P388 [18]): 4%
- Weight change (P388 [19]): 0%
- Median survival (P388 [20]): 15 days
- Weight change (P388 [21]): 0%
- Median survival (P388 [22]): 14 days
- pIC50 (L1210 [2]): 4.77
- Median survival (P388 [23]): 16 days
- Median survival (P388 [24]): 20 days
- Weight change (P388 [25]): 5%
- Median survival (P388 [26]): 17 days
- Median survival (P388 [27]): 17 days
- Weight change (P388 [28]): 6%
- Increase (P388 [29]): 75%
- Median survival (P388 [30]): 18 days
- Weight change (P388 [31]): 4%
- Weight change (P388 [32]): 0%
- Median survival (P388 [33]): 21 days
- Weight change (P388 [34]): 7%
- Median survival (P388 [35]): 16 days
- 7-day weight change (P388 [36]): 8%
